# MrgX1 ag = agonists of human MrgX1 receptor; MrgX1-HEK293 cells, Fluo-4 calcium fluorescence, agonist mode; active compounds read high; actives 0.44% (n = 310,000); AID 588627; Q96LB2; B-score at 10 µM;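 active = calcium response B-score plate-corrected fluorescence ratio at least 3 library SD, with starting fluorescence B-score inside 5 SD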
# Target sequence (Q96LB2 whole entry, looked up): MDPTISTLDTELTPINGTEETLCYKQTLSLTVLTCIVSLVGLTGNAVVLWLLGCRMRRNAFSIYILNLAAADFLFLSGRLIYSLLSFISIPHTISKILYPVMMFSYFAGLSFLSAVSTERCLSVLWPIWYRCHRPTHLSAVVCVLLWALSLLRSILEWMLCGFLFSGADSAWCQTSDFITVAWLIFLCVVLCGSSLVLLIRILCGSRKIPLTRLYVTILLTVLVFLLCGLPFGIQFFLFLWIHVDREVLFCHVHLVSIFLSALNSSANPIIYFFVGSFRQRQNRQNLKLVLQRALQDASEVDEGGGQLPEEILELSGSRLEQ
#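 Material: HEK293 cells stably expressing human MrgX1 receptor | Quantity: 15,000 cells per well | Times: Cells plated overnight, dye loaded 0.5 h 37 °C, 0.5 h room temperature | Measured by: Kinetic Fluo-4 NW fluorescence of intracellular calcium | Control set: Positive and negative controls per plate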
# RGS4 pot = RGS4 potentiation or activation. HEK293 M3R/inducible RGS4, carbachol calcium flux Fluo4; active compounds read low. B-score at 10 µM. actives 0.92% (n = 310,000);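 active = B-score of the integrated calcium signal more than 4 SD below the library mean, with starting fluorescence not abnormally high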;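 note: negative B-score means reduced calcium response which marks RGS4 activation or potentiation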
#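 Also added: carbachol at ECmax as muscarinic agonist stimulus; Assay system: HEK293 cells with stable M3R and inducible RGS4; Timing: overnight RGS4 induction, 30 min dye load 37 °C, 20 min compound RT; Measured by: Fluo4-AM (2 µM) calcium-flux fluorescence, kinetic read.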
# MrgX1 antagonist = human MrgX1 receptor antagonism, primary screen; B-score at 10 µM; MRGX1-HEK293 calcium flux, Fluo-4, BAM8-22 antagonism; active compounds read low; AID 588676; actives 1.3% (n = 310,000); Q96LB2;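 active = calcium-response B-score plate-corrected more than 3 library SD below zero, starting fluorescence within 5 deviations, no agonist response on first addition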;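 note: peak minus trough fluorescence over baseline after final BAM8-22 challenge near maximal dose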
# RGS4 inh = inhibitors of human RGS4 | P49798 | HEK293 M3R/RGS4 inducible, Fluo-4 calcium flux; active compounds read high; triggered by carbachol at its EC20 | B-score at 10 µM | actives 0.45% (n = 310,000);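 active = B-score, a plate-corrected calcium signal, over three deviations above library mean, with baseline fluorescence within five deviations of library mean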;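 note: RGS4 expression induced by doxycycline in cells with stable M3 receptor; B-score is computed from the integrated fluorescence ratio over baseline after carbachol; higher B-score means a larger calcium signal and so more RGS4 inhibition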
# Target sequence (P49798 whole entry, looked up): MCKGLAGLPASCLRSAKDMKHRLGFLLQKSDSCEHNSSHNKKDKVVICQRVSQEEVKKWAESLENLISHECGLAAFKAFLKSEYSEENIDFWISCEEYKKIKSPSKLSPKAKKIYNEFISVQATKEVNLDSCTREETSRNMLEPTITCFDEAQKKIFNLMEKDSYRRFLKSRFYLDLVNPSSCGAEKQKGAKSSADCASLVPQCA
# MrgX1 allo act = human MrgX1 positive allosteric modulation, primary screen; Q96LB2; MrgX1-HEK293, Fluo-4 calcium flux, FDSS; active compounds read high; B-score at 10 µM; actives 0.63% (n = 310,000);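 active = plate-corrected calcium response at least 3 library SD above typical, normal starting fluorescence, not activating the receptor alone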;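 note: compound read alongside a low EC10 to EC30 dose of BAM8-22 agonist; peak minus trough fluorescence over baseline measured at the second addition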
# MrgX1 antag conf = human MrgX1 receptor antagonism, re-confirmation screen. shares compounds with MrgX1 antagonist. MrgX1-HEK293, BAM8-22 calcium flux, Fluo-4; active compounds read low. remaining BAM8-22 calcium response % of control (active compounds read low), % at 10 µM. actives 19% (n = 2,300);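 active = remaining agonist calcium response no higher than 100% minus 3 SD of agonist-only control wells, with starting fluorescence near control levels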;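 note: agonist BAM8-22 given at a near maximal EC90 to ECmax level; peak minus minimum fluorescence divided by baseline after agonist addition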
# HEK293 Ca flux = MrgX1 antagonist counter-screen hit in parental HEK293 cells | Fluo-4 calcium fluorescence, FDSS | fluorescence ratio F(max-min)/F0 at 10 µM | AID 624111 | shares compounds with MrgX1 antagonist | actives 2% (n = 4,000);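 active = duplicate-averaged calcium fluorescence ratio at least three times the standard deviation of buffer wells, a nonspecific response in parental cells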
# HEK293 Ca counter = MrgX1 allosteric activator counter-screen hit in parental HEK293 cells. AID 624114. parental HEK293 calcium flux, Fluo-4 fluorescence ratio; active compounds read high. fluorescence ratio F(max-min)/F0 at 10 µM. actives 0.4% (n = 4,000). shares compounds with MrgX1 antagonist;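 active = calcium fluorescence ratio, averaged over duplicates, at least 3 SD of the buffer-well ratio, meaning a nonspecific response in receptor-free cells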;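 note: untransfected parental HEK293 lacking MrgX1 used as counterscreen for MrgX1 allosteric activators; fluorescence change taken during the second addition on a kinetic imager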
# HEK293 Ca cntr2 = MrgX1 activator counter-screen hit in parental HEK293 cells; shares compounds with MrgX1 antagonist; Fluo-4 calcium fluorescence (FDSS); active compounds read high; fluorescence ratio F(max-min)/F0 at 10 µM; actives 8.7% (n = 4,000); AID 624115;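 active = calcium fluorescence ratio at least three times the spread of buffer wells, meaning a non-specific response in parental cells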
# Active calls of the source: *; i = inactive; nt = not tested or not shown. Shown are actives, neighbours in structure and some others; about 3.5% of the full set was active somewhere.
SMILES,MrgX1 ag,RGS4 pot,MrgX1 antagonist,RGS4 inh,MrgX1 allo act,MrgX1 antag conf,HEK293 Ca flux,HEK293 Ca counter,HEK293 Ca cntr2
Cc1ccc(N2C(=O)c3ccccc3NC2C(C)Cc2ccc3c(c2)OCO3)cc1 (stereo not drawn),i,i,-5.1*,i,i,i,i,i,i
CCOc1ccc(NS(=O)(=O)c2ccc(C(=O)NCC3(N(C)C)CCCCC3)cc2)cc1,i,i,i,i,i,nt,nt,nt,nt
CCOP(=O)(OCC)/C(C#N)=C/c1c[nH]c2ccccc12,i,i,i,i,i,nt,nt,nt,nt
Cc1cccc(NC(=O)CNC(=O)c2ccc3c(c2)OCO3)n1,i,i,-9.4*,i,i,i,i,i,i
C=CCNC(=S)NNC(=O)c1ccccc1,i,i,i,i,i,nt,nt,nt,nt
COc1cccc(CC2(CO)CCCN(Cc3cn[nH]c3-c3ccccc3)C2)c1 (stereo not drawn),i,i,-5*,i,i,72%*,i,i,i
Cc1nn(-c2ccccc2)c(Cl)c1/C=N/NC(=O)CNc1n[nH]c(=O)[nH]c1=O,i,i,i,i,i,nt,nt,nt,nt
CCOC(=O)c1ncccc1NC(=O)CC(=O)Nc1cccnc1C(=O)OCC,i,i,i,i,i,nt,nt,nt,nt
Cn1c(SCC(=O)Nc2cccc(F)c2)nc2c(c1=O)SCC2,i,i,-8.8*,i,i,i,i,i,i
O=C(NCCN1CCOCC1)c1ccccc1N1C(=O)[C@@H]2Cc3c([nH]c4ccccc34)C(c3ccccc3)N2C1=O (stereo partly drawn),i,i,-6.8*,i,i,i,i,i,i
COc1cccc(C(=O)c2c(C)c(CCC#N)n3ccccc23)c1,i,i,i,i,i,nt,nt,nt,nt
Cc1ccc(NC(=O)CCN2C(=O)CSC2=O)c(C)c1,i,i,-4.6*,i,i,i,i,i,i
Cc1ccccc1NC(=O)Cc1nc(CCl)cs1,i,i,-5.4*,i,i,i,i,i,i
CC1(C)C2CC[C@]3(C)C(CC=C4[C@@H]5C[C@@](C)(CO)[C@@H](O)C[C@]5(C(=O)O)CC[C@]43C)[C@@]2(C)CC[C@@H]1O (stereo partly drawn),i,i,i,i,i,nt,nt,nt,nt
CSc1cccc(CN2CCC(Oc3ccc(C(=O)N4CCCCC4)cc3)CC2)c1,i,i,i,i,i,nt,nt,nt,nt
CC1CCN(C(=O)c2[nH]cnc2C(=O)N[C@@H](Cc2ccccc2)C(=O)OC(C)(C)C)CC1,i,i,-7*,i,i,i,i,i,i
CS(=O)(=O)CCC(C(=O)Nc1ccc2c(c1)OCO2)N1Cc2ccccc2C1=O (stereo not drawn),i,i,i,i,i,nt,nt,nt,nt
CN(C(=O)c1ccncc1)c1ccccc1,i,i,i,i,i,nt,nt,nt,nt
Cc1ccc(-n2c(-c3ccncc3)nnc2-c2cccs2)cc1,i,i,-5.7*,i,i,i,i,i,i
CCc1noc(C)c1C(=O)N1CCCC(CCC(=O)NCc2ccc(F)c(F)c2)C1 (stereo not drawn),i,i,i,i,i,nt,nt,nt,nt
Cc1ccc(-c2nnn(CC(=O)N(c3ccc(F)cc3)C(C(=O)NC3CCCC3)c3ccco3)n2)o1 (stereo not drawn),i,i,i,i,i,nt,nt,nt,nt
CCN1/C(=C/c2ccc3ccccc3[n+]2CC)C=Cc2ccccc21,i,-9.2*,-13*,i,i,i,nt,nt,nt
CCOC(=O)c1ccc(NC(=O)CCNS(=O)(=O)c2cccs2)cc1,i,i,-5.4*,i,i,i,i,i,i
CC(=O)Nc1ccc(Nc2ccc3c4c(cc(=O)n3C)-c3ccccc3C(=O)c24)cc1,i,i,i,i,i,nt,nt,nt,nt
CC1=Nc2ccccc2N=C(NC(=O)c2ccccc2)C1c1ccccc1 (stereo not drawn),i,i,i,i,i,nt,nt,nt,nt
SMILES,MrgX1 ag,RGS4 pot,MrgX1 antagonist,RGS4 inh,MrgX1 allo act,MrgX1 antag conf,HEK293 Ca flux,HEK293 Ca counter,HEK293 Ca cntr2
CCOC(=O)c1cnc2c(-c3ccccc3)cnn2c1C,i,i,-5*,i,i,i,i,i,i
CN(C)CCCC(C)(O)C(Cc1ccccc1)c1ccccc1 (stereo not drawn),i,i,-6.5*,i,i,i,i,i,i
CS(=O)(=O)c1ccc(C(=O)OCC(=O)N2CCCc3ccccc32)cc1,i,i,-7.3*,i,i,85%*,i,i,i
Cc1ccc2ccccc2[n+]1CCCS(=O)(=O)[O-],i,i,i,i,i,nt,nt,nt,nt
O=C(c1ccc(-c2cccc(Cl)c2Cl)o1)N1CCOCC1,i,i,i,i,i,nt,nt,nt,nt
c1ccc2c(c1)Cc1cc3ccccc3nc1-2,i,i,i,i,i,nt,nt,nt,nt
Cc1cccc(CN2CCC(CNC(=O)CSc3cc(=O)n(C)c4cc(Cl)ccc34)CC2)c1,i,i,i,i,i,nt,nt,nt,nt
Nc1nonc1-c1noc(N2CCCCC2)n1,i,i,-5.5*,i,i,85%*,i,i,i
COc1ccccc1N(CC(=O)Nc1ccc2c(c1)OCCO2)S(=O)(=O)c1ccc(C)cc1,i,i,i,i,i,nt,nt,nt,nt
CCNC(=O)CC1SC(=Nc2ccc(C)c([N+](=O)[O-])c2)N(C)C1=O (stereo not drawn),i,i,i,i,i,nt,nt,nt,nt
CC(=O)OCC(=O)Nc1ccc([N+](=O)[O-])cc1Cl,i,i,i,i,i,nt,nt,nt,nt
Cn1c(=O)c2c(nc(N3CCc4ccccc4C3)n2C)n(C)c1=O,i,i,i,i,i,nt,nt,nt,nt
COc1cccc(NC(=O)CNC(=O)c2ccc(F)cc2)c1,i,nt,i,nt,i,nt,nt,nt,nt
Cc1cccc(N2CCN(C(=O)Cc3cn(C)c4ccccc34)CC2)c1C,i,i,-4.7*,i,i,81%*,i,i,i
CSc1ccc(S(=O)(=O)Nc2ccc(NC(C)=O)cc2)cc1,i,i,i,i,i,nt,nt,nt,nt
CCc1ccc(/C(C)=N/NC(=O)CNC(=O)/C=C/c2ccco2)cc1,i,i,i,i,i,nt,nt,nt,nt

# Compound activity from PubChem.
